Test results reported in PMC3856692 (Biochemistry, 2013).
“Also recorded” adds a separate entry of the source. Primed or numbered codes have the meaning given here. No end group written: not given here. 5FAM′ = 5-carboxyfluorescein

Experiments:
[1] = 15N relaxation measurements, oligomeric state; type: physicochemical; settings: 15N relaxation experiments
CHIP [2] = biological target: T1, CHIP (Homo sapiens, UniProt Q9UNE7); test: Fluorescence polarization; type: binding; settings: FP, 20 nM tracer, Figure 2
T1 sequence (Q9UNE7 1-303): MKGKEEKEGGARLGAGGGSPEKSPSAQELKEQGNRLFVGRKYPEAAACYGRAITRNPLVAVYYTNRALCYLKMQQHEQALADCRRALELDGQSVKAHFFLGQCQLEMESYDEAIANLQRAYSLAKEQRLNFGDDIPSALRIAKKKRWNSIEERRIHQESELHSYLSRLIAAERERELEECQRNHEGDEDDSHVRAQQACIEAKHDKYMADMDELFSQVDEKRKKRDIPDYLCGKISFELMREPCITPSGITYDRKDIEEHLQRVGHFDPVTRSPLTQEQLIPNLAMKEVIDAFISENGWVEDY

CHIP [3] = biological target: T1, CHIP; test: Biolayer interferometry; type: binding; settings: for Binding to CHIP (in words): BLI, Figure 1d / Figure 5
CHIP [4] = test: 1H-15N TROSY NMR of 15N-labeled Hsc70 with CHIP; type: binding, Human; settings: for Change of C-terminal resonances on CHIP binding (in words): residues 639-646 (GPTIEEVD)
Outline: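 800 MHz TROSY of 15N full-length Hsc70 (uncleaved His tag) in 50 mM K2PO4, 110 µM NRLLLTG, 1 mM ADP, 5 mM MgCl2, 10 mM KCl, 0.02% NaN3, pH 7.2. Spectra: Hsc70 alone at 100 µM (12 h); Hsc70:CHIP 57:21 µM and 40:30 µM (52 h each); 67 µM 1:1 with CHIP; 60 µM 1:1:1 with UbcH5. Tail assigned from 250 µM triple-labelled Hsc70(391–646) 3D spectra at 30 °C.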

CHIP [5] = test: 1D 15N NMR relaxation of Hsc70 with or without CHIP; set-up: species or system Human; settings: 15N relaxation
Outline: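 15N-labelled full-length Hsc70 with uncleaved N-terminal His tag, 67 µM in 50 mM K2PO4, 200 µM NRLLLTG, 1 mM ADP, 5 mM MgCl2, 10 mM KCl, 0.02% NaN3, pH 7.2, 25 °C, with or without CHIP, at 800 MHz. 1D 15N R1 (10 h) and R2 (4.5 h) experiments were run, plus CSA/dipolar cross-correlated relaxation (T 10.2 ms). The 9.6–8.6 and 8.6–7.8 ppm regions were integrated and fitted single-exponentially, with jackknife errors.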

[6] = biological target: T2, CHIP (C-terminus of Hsc70 Interacting Protein), full-length human (human, UniProt Q9UNE7 1-303); test: fluorescence polarisation
T2 sequence (looked up): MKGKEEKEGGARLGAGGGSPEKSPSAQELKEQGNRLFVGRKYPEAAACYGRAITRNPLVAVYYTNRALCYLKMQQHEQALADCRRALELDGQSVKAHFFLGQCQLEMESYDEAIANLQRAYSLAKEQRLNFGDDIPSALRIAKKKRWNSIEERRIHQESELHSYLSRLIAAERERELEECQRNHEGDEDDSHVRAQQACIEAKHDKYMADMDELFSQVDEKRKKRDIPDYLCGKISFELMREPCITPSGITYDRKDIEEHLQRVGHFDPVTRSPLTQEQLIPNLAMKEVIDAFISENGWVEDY

SBD: substrate-binding domain, Hsc70 residues 391–646
Oligomeric state (in words) [1]: dimeric

5FAM-MEEVD
Binding / affinity of fluorescent probes for CHIP (in words) (CHIP [2]): nearly identical affinity to the longer peptide
Binding / affinity of fluorescent probes for CHIP (in words) (CHIP [2]; listed as MEEVD): binds with affinity equal to that of the longer probe

Hsc70ΔEEVD: Hsc70 mutant lacking the EEVD sequence
Binding to CHIP (in words) (CHIP [3]): Neither the Hsc70ΔSBD, nor the Hsc70ΔEEVD mutant displayed any ability to bind CHIP; also recorded: cannot bind CHIP

wtHsc70: Human full-length Hsc70 (HspA8; 1–646)
Oligomeric state (in words) [1]: monomeric at 100 µM
Change of TROSY spectrum on addition of UbcH5c or excess CHIP (in words) (CHIP [4]; 1:1:1 15N Hsc70, CHIP and UbcH5c, 60 µM, or excess CHIP (data not shown)): does not further change the spectrum
Change of TROSY spectrum on CHIP binding (in words) (CHIP [4]; 800 MHz, ADP and NRLLLTG bound state, pH 7.2, 25°C, 1:1 wtHsc70:CHIP): barely distinguishable from that of wtHsc70 alone
Change of resonances of residues 616–636 on CHIP binding (in words) (CHIP [4]; assigned upstream residues 616–636 of unstructured tail): remained visible and relatively unaffected by the presence of CHIP
Change of C-terminal resonances on CHIP binding (in words) (CHIP [4]): progressively disappear upon complex formation; also recorded: disappear from the wtHsc70 NMR spectrum
Change of C-terminal resonances on CHIP binding (in words) (CHIP [4]; listed as Hsc70): disappear from the NMR spectrum
Hsc70-CHIP binding stoichiometry (CHIP [3]; Hsc70 per CHIP): two molecules of Hsc70
Kd (CHIP [3]; abstract, binding of Hsc70 to CHIP): ~0.06 µM
Slower dissociation than C-terminal peptide (CHIP [3]; koff, wtHsc70 vs C-terminal peptide): ~ 5 fold
Apparent molecular weight of the Hsc70-CHIP complex (CHIP [3]; two molecules of Hsc70 and CHIP homodimer): 210 kDa
Increase in binding free energy relative to isolated C-terminal peptide (CHIP [3]; wtHsc70 vs C-terminal peptide): 1.08 kcal/M
Extra binding free energy beyond EEVD (CHIP [3]; wtHsc70 vs isolated peptide): 4.52 kJ/mol
Rotational correlation time of structured area with vs without CHIP (in words) (CHIP [5]): not increased upon binding to CHIP

5FAM-DVEEM
Binding / affinity of fluorescent probes for CHIP (in words) (CHIP [2]): no affinity for CHIP
Binding / affinity of fluorescent probes for CHIP (in words) (CHIP [2]; listed as DVEEM): had no affinity for CHIP

NBD: nucleotide-binding domain, Hsc70 residues 1–383
Binding to CHIP (in words) (CHIP [3]; listed as Hsc70ΔSBD): Neither the Hsc70ΔSBD, nor the Hsc70ΔEEVD mutant displayed any ability to bind CHIP; also recorded: cannot bind CHIP

{5FAM′}-DDTSRMEEVD [5FAM-DDTSRMEEVD (Hsp90α-derived C-terminus, residues 723-732)]
binding result [6]: binds

{5FAM′}-MEEVD [5FAM-MEEVD]
Kd [6]: 1.5 ± 0.076 µM
